Experimental data taken from ChEMBL document CHEMBL5705886, “GSK1070916, a potent Aurora B/C kinase inhibitor with broad antitumor activity in tissue culture cells and human tumor xenograft models” (Mol Cancer Ther, 2009).
The source made the active and inactive calls. No cut-off for these calls is given here.

Legend:
[1] = tested on: RCK8; experiment: Antiproliferative activity against human RCK8 cells assessed as inhibition of cell viability measured for 6 to 7 days by cell titer glo assay; assay type: functional, cell-based
Method in brief: (§1)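 Cells seeded in recommended growth medium, held overnight at 37°C in 5% CO2, then exposed to serial dilutions of inhibitor for 6–7 d. A time-zero plate was read with CellTiter-Glo at dosing. Luminescent viability read at the end. No-cell wells subtracted as background, data expressed as percent of DMSO control.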

[2] = tested on: SK-MEL-5; experiment: Antiproliferative activity against human SK-MEL-5 cells assessed as inhibition of cell viability measured for 6 to 7 days by cell titer glo assay; assay type: functional, cell-based; method in brief: as §1
[3] = Antiproliferative activity against human Karpas-231 cells assessed as inhibition of cell viability measured for 6 to 7 days by cell titer glo assay; assay type: functional, cell-based
Method in brief: (§2)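 Cells seeded in recommended growth medium, incubated overnight at 37°C in 5% CO2, then exposed to serial dilutions of inhibitor for 6–7 d. A parallel plate was read with CellTiter-Glo at compound addition as a T=0 value. The luminescent viability readout had no-cell background subtracted and was expressed as % of DMSO control.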

[4] = Antiproliferative activity against human RKOE6 cells assessed as inhibition of cell viability measured for 6 to 7 days by cell titer glo assay; assay type: functional, cell-based; method in brief: as §1
[5] = tested on: HCT-116; experiment: Antitumor activity in human HCT-116 cells xenografted in nude mouse assessed as reduction in tumor growth at 25 to 100 mg/kg, ip administered once daily for 5 consecutive days with 2 days off scheduled for 3 cycles measured upto 60 days; conditions: dose 25-100 mg/kg, time <= 60.0 day
[6] = Antiproliferative activity against human BC-2 cells assessed as inhibition of cell viability measured for 6 to 7 days by cell titer glo assay; assay type: functional, cell-based
Method in brief: (§3)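 Tumor lines plated in recommended growth media, overnight at 37°C, 5% CO2, then given serial dilutions; a T=0 plate read with CellTiter-Glo at dosing. After 6–7 d of exposure, viability read by CellTiter-Glo luminescence. No-cell wells subtracted, data expressed as % of DMSO control.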

[7] = tested on: HT; experiment: Antiproliferative activity against human HT cells assessed as inhibition of cell viability measured for 6 to 7 days by cell titer glo assay; assay type: functional, cell-based; method in brief: as §2
[8] = tested on: HT-29; experiment: Antiproliferative activity against human HT-29 cells assessed as inhibition of cell viability measured for 6 to 7 days by cell titer glo assay; assay type: functional, cell-based; method in brief: as §2
[9] = tested on: WiDr; experiment: Antiproliferative activity against human WiDr cells assessed as inhibition of cell viability measured for 6 to 7 days by cell titer glo assay; assay type: functional, cell-based
[10] = tested on: HEL 92.1.7; experiment: Antiproliferative activity against human HEL 92.1.7 cells assessed as inhibition of cell viability measured for 6 to 7 days by cell titer glo assay; assay type: functional, cell-based; method in brief: as §3
[11] = tested on: SUD4; experiment: Antiproliferative activity against human SU-DHL-4 cells assessed as inhibition of cell viability measured for 6 to 7 days by cell titer glo assay; assay type: functional, cell-based; method in brief: as §1
[12] = tested on: HL-60; experiment: Antitumor activity in human HL-60 cells xenografted in SCID mouse assessed as median survival time at 25 mg/kg, ip administered once daily for 5 consecutive days with 2 days off scheduled for 2 cycles measured upto 120 days; assay type: functional; conditions: time <= 120 day
[13] = tested on: OVCAR-8; experiment: Antiproliferative activity against human OVCAR-8 cells assessed as inhibition of cell viability measured for 6 to 7 days by cell titer glo assay; assay type: functional, cell-based; method in brief: as §1
[14] = tested on: HH; experiment: Antiproliferative activity against human HH cells assessed as inhibition of cell viability measured for 6 to 7 days by cell titer glo assay; assay type: functional, cell-based; method in brief: as §2
[15] = tested on: SW480; experiment: Antiproliferative activity against human SW480 cells assessed as inhibition of cell viability measured for 6 to 7 days by cell titer glo assay; assay type: functional, cell-based; method in brief: as §1
[16] = tested on: KG-1; experiment: Antiproliferative activity against human KG-1 cells assessed as inhibition of cell viability measured for 6 to 7 days by cell titer glo assay; assay type: functional, cell-based; method in brief: as §2
[17] = tested on: A2780; experiment: Antiproliferative activity against human A2780 cells assessed as inhibition of cell viability measured for 6 to 7 days by cell titer glo assay; assay type: functional, cell-based; method in brief: as §3
[18] = tested on: OCI-AML-3; experiment: Antiproliferative activity against human OCI-AML-3 cells assessed as inhibition of cell viability measured for 6 to 7 days by cell titer glo assay; assay type: functional, cell-based; method in brief: as §1
[19] = tested on: CCRF-CEM; experiment: Antiproliferative activity against human CCRF-CEM cells assessed as inhibition of cell viability measured for 6 to 7 days by cell titer glo assay; assay type: functional, cell-based; method in brief: as §3
[20] = tested on: L-428; experiment: Antiproliferative activity against human L-428 cells assessed as inhibition of cell viability measured for 6 to 7 days by cell titer glo assay; assay type: functional, cell-based; method in brief: as §2
[21] = tested on: GA-10; experiment: Antiproliferative activity against human GA-10 cells assessed as inhibition of cell viability measured for 6 to 7 days by cell titer glo assay; assay type: functional, cell-based; method in brief: as §3
[22] = Antiproliferative activity against human MEC-1 cells assessed as inhibition of cell viability measured for 6 to 7 days by cell titer glo assay; assay type: functional, cell-based; conditions: MEC1; method in brief: as §2
[23] = Antiproliferative activity against human BCP-1 cells assessed as inhibition of cell viability measured for 6 to 7 days by cell titer glo assay; assay type: functional, cell-based; method in brief: as §3
[24] = tested on: COLO 205; experiment: Antitumor activity in human COLO 205 cells xenografted in nude mouse assessed as reduction in tumor growth at 25 to 100 mg/kg, ip administered once daily for 5 consecutive days with 2 days off scheduled for 2 cycles measured upto 60 days; conditions: dose 25-100 mg/kg, time 60.0 day
[25] = tested on: ASPC1; experiment: Antiproliferative activity against human ASPC1 cells assessed as inhibition of cell viability measured for 6 to 7 days by cell titer glo assay; assay type: functional, cell-based; method in brief: as §3
[26] = tested on: DG-75; experiment: Antiproliferative activity against human DG-75 cells assessed as inhibition of cell viability measured for 6 to 7 days by cell titer glo assay; assay type: functional, cell-based; method in brief: as §3
[27] = In vivo inhibition of Aurora B in human HCT-116 cells xenografted in athymic nude mouse assessed as reduction in HH3-S10 phosphorylation at 100 mg/kg, ip single dose measured upto 24 hrs relative to control; assay type: functional; design: scale not given: the % may be the effect or the level left
[28] = tested on: T47D; experiment: Antiproliferative activity against human T47D cells assessed as inhibition of cell viability measured for 6 to 7 days by cell titer glo assay; assay type: functional, cell-based; method in brief: as §1
[29] = Toxicity in SCID nude mouse xenografted with human NCI-H460 cells assessed as body weight loss at 25 to 100 mg/kg, ip administered once daily for 5 consecutive days with 2 days off scheduled for 3 cycles measured upto 60 days relative to control; assay type: organism-based; conditions: in vivo, 1440 h, dose 25-100 mg/kg, time < 60 day
[30] = Antiproliferative activity against human A375P cells assessed as inhibition of cell viability measured for 6 to 7 days by cell titer glo assay; assay type: functional, cell-based; method in brief: as §3
[31] = tested on: HL-60; experiment: Antitumor activity in human HL-60 cells xenografted in SCID mouse assessed as median survival time at 12.5 mg/kg, ip administered once daily for 5 consecutive days with 2 days off scheduled for 2 cycles measured upto 120 days; assay type: functional; conditions: time <= 120 day
[32] = Toxicity in SCID nude mouse xenografted with human HCT-116 cells assessed as body weight loss at 25 to 100 mg/kg, ip administered once daily for 5 consecutive days with 2 days off scheduled for 3 cycles measured upto 60 days relative to control; assay type: organism-based; conditions: in vivo, 1440 h, dose 25-100 mg/kg, time < 60 day
[33] = Antiproliferative activity against human MV-522 cells assessed as inhibition of cell viability measured for 6 to 7 days by cell titer glo assay; assay type: functional, cell-based; conditions: MV522; method in brief: as §2
[34] = tested on: SR; experiment: Antiproliferative activity against human SR cells assessed as inhibition of cell viability measured for 6 to 7 days by cell titer glo assay; assay type: functional, cell-based; method in brief: as §1

Question: For `CCn1cc(-c2ccnc3[nH]c(-c4cccc(CN(C)C)c4)cc23)c(-c2ccc(NC(=O)N(C)C)cc2)n1` [GSK-1070916], which EC50 [1] is on record?
Answer: 38 nM

Question: What about the EC50 [2] of the same molecule?
Answer: 8 nM

Question: What about the EC50 [3] of the same molecule?
Answer: 3 nM

Question: What about the EC50 [4] of the same molecule?
Answer: 7 nM

Question: What about the Activity [5] of the same molecule?
Answer: Active

Question: What about the EC50 [6] of the same molecule?
Answer: 75 nM

Question: And the EC50 [7]?
Answer: 7 nM

Question: And the EC50 [8]?
Answer: 10 nM

Question: And the EC50 [9]?
Answer: 3 nM

Question: What about the EC50 [10] of the same molecule?
Answer: 60 nM

Question: And the EC50 [11]?
Answer: 5 nM

Question: And the MST [12]?
Answer: 57 days

Question: What about the EC50 [13] of the same molecule?
Answer: 30 nM

Question: And the EC50 [14]?
Answer: 18 nM

Question: What about the EC50 [15] of the same molecule?
Answer: 3 nM

Question: What about the EC50 [16] of the same molecule?
Answer: 32 nM

Question: And the EC50 [17]?
Answer: 5 nM

Question: What about the EC50 [18] of the same molecule?
Answer: 4 nM

Question: And the EC50 [19]?
Answer: 7 nM

Question: And the EC50 [20]?
Answer: 31 nM

Question: And the EC50 [21]?
Answer: 4 nM

Question: What about the EC50 [22] of the same molecule?
Answer: 10 nM

Question: And the EC50 [23]?
Answer: 31 nM

Question: And the Activity [24]?
Answer: inactive

Question: What about the EC50 [25] of the same molecule?
Answer: 2 nM

Question: What about the EC50 [26] of the same molecule?
Answer: 18 nM

Question: And the Activity [27]?
Answer: >60%

Question: What about the EC50 [28] of the same molecule?
Answer: 13 nM

Question: And the Activity [29]?
Answer: < 15%

Question: And the EC50 [30]?
Answer: 7 nM

Question: What about the MST [31] of the same molecule?
Answer: 44 days

Question: And the Activity [32]?
Answer: < 15%

Question: What about the EC50 [33] of the same molecule?
Answer: 13 nM

Question: And the EC50 [34]?
Answer: 3 nM
